High-throughput results (PubChem BioAssay)
HKDC1 activator = HKDC1 (human) hexokinase activation; activity change, negative = activation, % at 20 µM; actives 0.056% (n = 340,000); recombinant HKDC1, G6PDH/diaphorase resazurin fluorescence; stronger effect = lower value; Q2TB90; AID 493187;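 active = activation of 40% or more at 20 µM, a change of -40% or lower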
Target sequence (Q2TB90 whole entry, looked up): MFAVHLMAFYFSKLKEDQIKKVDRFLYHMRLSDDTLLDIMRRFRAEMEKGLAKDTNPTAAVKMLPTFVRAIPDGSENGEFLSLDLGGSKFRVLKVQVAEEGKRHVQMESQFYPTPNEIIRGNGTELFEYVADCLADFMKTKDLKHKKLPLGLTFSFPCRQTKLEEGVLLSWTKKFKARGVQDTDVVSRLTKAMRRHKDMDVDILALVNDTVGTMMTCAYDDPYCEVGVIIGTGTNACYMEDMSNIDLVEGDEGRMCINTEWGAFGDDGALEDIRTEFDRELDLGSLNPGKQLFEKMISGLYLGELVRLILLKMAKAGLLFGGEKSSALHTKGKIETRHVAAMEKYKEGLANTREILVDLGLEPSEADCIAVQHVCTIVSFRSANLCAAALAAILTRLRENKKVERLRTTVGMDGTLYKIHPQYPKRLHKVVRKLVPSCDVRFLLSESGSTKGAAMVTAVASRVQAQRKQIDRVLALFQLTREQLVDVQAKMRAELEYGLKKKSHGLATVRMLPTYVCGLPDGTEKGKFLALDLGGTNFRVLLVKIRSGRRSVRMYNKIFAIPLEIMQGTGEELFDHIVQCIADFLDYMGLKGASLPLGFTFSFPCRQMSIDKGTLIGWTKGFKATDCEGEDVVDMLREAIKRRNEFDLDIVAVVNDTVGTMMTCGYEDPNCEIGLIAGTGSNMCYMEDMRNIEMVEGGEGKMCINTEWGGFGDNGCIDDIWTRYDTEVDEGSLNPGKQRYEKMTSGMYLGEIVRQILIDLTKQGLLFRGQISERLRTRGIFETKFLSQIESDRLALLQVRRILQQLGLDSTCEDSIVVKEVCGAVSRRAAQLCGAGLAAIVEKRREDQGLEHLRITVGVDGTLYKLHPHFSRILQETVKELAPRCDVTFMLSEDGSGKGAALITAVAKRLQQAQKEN
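Material: in-house human HKDC1 enzyme, G6PDH and diaphorase coupling enzymes | Quantity: HKDC1 at 5 µg/mL final | Medium: Tris buffer at pH 8.0 containing MgCl2 | Compound dosing: 20 µM single dose | Schedule: 90 min reaction at room temperature, dark | Measured by: Resorufin fluorescence, 525/613 nm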
Numbers stand for hits; . = inactive. These entries were drawn from the full list.

SMILES	HKDC1 activator
Nc1nc(N2CCN(c3ccccn3)CC2)nc2ccccc12	-58
Cn1cnnc1SC1c2cccc3cccc(c23)C1NS(=O)(=O)c1ccccc1 (stereo not given)	-49
O=C(CSc1n[nH]c(-c2ccccc2)n1)Nc1ncc(Br)cc1Br	.
COc1cc(C2c3c([nH]c(=O)[nH]c3=O)Nc3ccc4ccccc4c32)cc(OC)c1OC (stereo not given)	.
O=C(NCCc1ccccc1)C(c1cccs1)N(C(=O)CCl)c1ccc(Cl)cc1 (stereo not given)	.
O=C1C=CC(=O)C(C2=C3C(=O)N(CCc4ccccc4)CC(=O)N3CCC2)=C1	.
O=C(CN1CCCc2ccccc21)N/N=C/c1ccc(O)cc1O	-43
CCOC(=O)c1c(C)[nH]c(C2=NNC(=Nc3ccccc3OC)SC2)c1C	-165
COC1=C(C)C(=O)C2=C(C1=O)C1C3CC4=C(C(=O)C(OC)=C(C)C4=O)C(CNC(=O)C(C)=O)N3C(C#N)C(C2)N1C (stereo not given)	.
O=C1/C(=C/Nc2cccc([N+](=O)[O-])c2)CCc2ccccc21	.
CCOC(=O)c1c(C)[nH]c(C2=NNC(=NC3CC3)SC2)c1C	-77
Oc1ccc(Br)cc1CNc1cccc2cccnc12	.
COc1ccc(CN2C(=O)c3cccnc3C2O)cc1 (stereo not given)	.
O=C1C(F)=CC(COC(c2ccccc2)(c2ccccc2)c2ccccc2)OC1n1cc(F)c(=O)[nH]c1=O (stereo not given)	.
CCc1nn2c(=O)cc(COc3ccc(/C=C4\C(=N)N5N=C(C)SC5=NC4=O)cc3)nc2s1	.
Cc1ccc(C2=NNC(=Nc3ccc(F)cc3)SC2)cc1	-69.6
O=C(/C=C/c1ccc(Cl)cc1)c1ccc([N+](=O)[O-])o1	.
Nc1ccc(N)c(C(=O)O)c1	.
CCc1ccc(S(=O)(=O)/N=C2\C=C(Nc3cccc(C(=O)O)c3)C(=O)c3ccccc32)cc1	.
COc1cc(/C=C2\SC(=O)N(c3cccc(Cl)c3)C2=O)cc([N+](=O)[O-])c1O	.
Cc1cc2c(N)cccc2nn1	.
COC(=O)c1ccc(NC(=O)CSc2n[nH]c(-c3ccncc3)n2)cc1	.
O=C1C(Nc2ccc(O)cc2)=C/C(=N/S(=O)(=O)c2cccs2)c2ccccc21	.
CCCc1nc2oc3c(NCC4CCCO4)ncnc3c2c2c1COC(C)(C)C2 (stereo not given)	.
O=C(COC(=O)c1n[nH]c2ccccc12)c1cccc(Br)c1	.
SMILES	HKDC1 activator
Cc1oc2c(c1C(=O)c1ccccc1)C(=O)C(=O)c1ccccc1-2	.
Cc1ccc(Cl)cc1NC1=C/C(=N\S(=O)(=O)c2cccs2)c2ccccc2C1=O	.
Cc1nc2c(c(=O)c3ccccc3n2C)c(=O)n1-c1ccc(F)cc1	.
Cc1c(C(=O)Oc2ccc(-c3cnc4ccccc4n3)cc2)cccc1[N+](=O)[O-]	-89.0
CCOC(=O)/C(=C\c1cccnc1)C(=O)c1cc(C(C)=O)c(Nc2ccccc2)s1	.
COC(=O)CCC(=O)OC1(C)C(=O)C2=CN(CC3CC3)C(c3ccc(OC)cc3)=CC2=C(Br)C1=O (stereo not given)	.
COc1cccc(-n2c(N)c(C(=O)Nc3c(C)n(C)n(-c4ccccc4)c3=O)c3nc4ccccc4nc32)c1	.
CCOc1ccc2nc3cc(NCc4ccc(OC)cc4)ccc3c(N)c2c1	.
Cc1ccc(S(=O)(=O)Nc2c(O)ccc3ccccc23)cc1	.
O=C(O)c1ccccc1N=Nc1c(O)[nH]c2ccc([N+](=O)[O-])cc12	.
O=C(CNC(=O)c1ccc2c(c1)OCCO2)N/N=C/c1ccc(O)cc1O	-50.6
N#CC(C#N)=c1ccc2c(c1)N1C3=C(CCCC3)CC3CCCCC31N=2 (stereo not given)	.
Clc1ccc(N=c2ssnc2Cl)nc1	-193.9
COc1ccc(S(=O)(=O)Nc2ccc(O)c3ccccc23)cc1	.
COc1ccc(S(=O)(=O)/N=C2\C=C(Nc3ccc(O)cc3)C(=O)c3ccccc32)cc1	.
O=c1oc2c(O)c(O)cc3c(=O)oc4c(O)c(O)cc1c4c23	.
NC(CSC(c1ccccc1)(c1ccccc1)c1cccc2ccccc12)C(=O)O (stereo not given)	.
Cc1cc(C)n2nc(SCc3nnc(SCc4ccccc4Cl)s3)nc2n1	.
CCc1ccc(S(=O)(=O)/N=C2/C=C(Sc3ncn[nH]3)C(=O)c3ccccc32)cc1	.
O=C1C(=Cc2ccc(Br)o2)C(=O)c2ccccc21	.
N#CC(C#N)=C1SC(=Nc2ccccc2)C(=Nc2ccccc2)N1c1ccccc1	-85.7
O=C(O)C(Cc1ccccc1)N1C(=O)/C(=C/C=C/c2ccco2)SC1=S (stereo not given)	.
COCCN1C=C2C(=O)C(C)(OC(=O)CCC(=O)OC)C(=O)C(Br)=C2C=C1c1ccc(OC)cc1 (stereo not given)	.
C[n+]1c(-c2ccccc2)cc2c(=Cc3ccccc3)c3ccccc3n21	.
CC(=O)NC1C(=O)N(CCN2CCOCC2)c2ccc(F)cc21 (stereo not given)	.
SMILES	HKDC1 activator
Oc1ccc(-c2cnns2)c(O)c1	.
O=C(O)c1cc(N2N=C(C(F)(F)F)/C(=C/C=C/c3ccco3)C2=O)ccc1Cl	.
O=C(NCc1ccccn1)c1cc(S(=O)(=O)N2CCN(c3ccccc3)CC2)ccc1Cl	.
CC(=O)C1=C(c2ccc(Br)cc2)C(=O)c2ccccc2C1=O	.
O=C(C#Cc1ccccc1)c1cccc([N+](=O)[O-])c1	.
C[c-]1[c-](C)[c-](C)[c-](C)[c-]1C.[Fe].c1cc2nccc(N3CCCC3)[c-]2c1 (stereo not given)	.
Cc1cc(C)c(S(=O)(=O)Nc2cc(SCC(=O)O)c(O)c3ccccc23)cc1C	.
COc1ccc(C(=O)/C=C/c2ccsc2)cc1CSCC(=O)O	.
O=C1NC(=S)S/C1=C\C=C\c1ccc([N+](=O)[O-])o1	.
COc1cc([N+](=O)[O-])ccc1-c1ccc(/C=C2\C(=O)ON=C2c2ccccc2)o1	.
COc1ccc(N=C2NN=C(c3ccc4c(c3)OCCO4)CS2)cc1	-84
S=C1Cc2ccccc2N1	-303
Cc1cc(SCC(=O)c2cccc([N+](=O)[O-])c2)nc(=O)[nH]1	-54
COC1=CC(=O)C=C(OC)C1=O	.
N#CC1(NC(=O)COC(=O)c2cc(O)c3ccccc3c2O)CCCCC1	.
CC1(C)Cc2ccccc2C2=NNC(=O)C2=N1	.
COc1cc(/C=C2\SC(=Nc3ccc(Cl)c(C(=O)O)c3)NC2=O)c(Br)c(Br)c1O	.
CC(=O)Nc1ccc(NC2=C/C(=N/S(=O)(=O)c3cccs3)c3ccccc3C2=O)cc1	.
CCc1ccc(S(=O)(=O)NCCc2cn3ccccc3n2)s1	.
CC(=O)NC1C(=O)N(CCN2CCOCC2)c2ccc(C)cc21 (stereo not given)	.
Cn1c(/N=C/c2c(O)ccc3ccccc23)nc2ccccc21	.
Cc1cc(NC(=S)NC(=O)c2ccccc2)ccc1-c1cc2ccccc2oc1=O	-47.5
CC(C)(C)c1nnc(N/N=C/c2cc(Br)ccc2O)n(N)c1=O	-43.2
COc1ncnc2c1oc1nc(C(C)C)c3c(c12)CC(C)(C)OC3	.
CC1(OC(=O)C2CCCC2)C(=O)C=C2C=C(c3ccsc3)N(CCc3c[nH]c4ccccc34)C=C2C1=O (stereo not given)	.
